# Rows were chosen to be rich in hits. Some 2.5% of all compounds tested hit in one or more screens of this group.
# B2AR ag: beta2AR agonists driving receptor internalization, primary screen, cell-based, FAP fluorogen, flow cytometry; Beta-2 adrenergic receptor (Homo sapiens), P07550; Am2.2-beta2AR cells; response, % (no concentration beside the values); 340,000 compounds, 0.43% hits;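 active = response above a set limit, near 3 SD of response in nonfluorescent compounds, cut at about 42% in these data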
# NadD inh: inhibitors of S. aureus NadD, primary screen, biochemical, colorimetric, uHTS; Nicotinate-nucleotide adenylyltransferase NadD (Staphylococcus aureus N315); purified NadD enzyme, colorimetric absorbance read-out; inhibition, % at 20 µM; 360,000 compounds, 0.78% hits; AID 602399, 2012; in the data active = inhibition above about 26%
# ABHD5-PLIN5 inh: ABHD5-PLIN5 interaction inhibitors, primary screen, cell lysate, split luciferase complementation, luminescence. Perilipin-5 (Homo sapiens) + 1-acylglycerol-3-phosphate O-acyltransferase ABHD5 (Homo …. Split G. princeps luciferase complementation, 4 h. inhibition, % at 4 µM. 360,000 compounds, 0.78% hits;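 active = inhibition above the mean inhibition across every tested compound plus 3 SD, cut at about 22% in these data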;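 also: 0% = DMSO only wells and the 100% control is not disclosed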
# GRK2 inh: compounds blocking aptamer binding on GRK2 – biochemical, human GRK2, bead flow cytometry, HTS, primary screen. AID 488847, 2010. inhibition of aptamer binding, % at 10 µM. FAM-aptamer displacement from GRK2. 330,000 compounds, 0.59% hits. Beta-adrenergic receptor kinase 1 (Homo sapiens), P25098;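 active = inhibition of aptamer binding above 40%, roughly 3 SD of noise, on plates passing a quality check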;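 also: median bead fluorescence of bound FAM aptamer so fluorescent compounds give negative values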
# Target sequence (P25098 whole entry, looked up): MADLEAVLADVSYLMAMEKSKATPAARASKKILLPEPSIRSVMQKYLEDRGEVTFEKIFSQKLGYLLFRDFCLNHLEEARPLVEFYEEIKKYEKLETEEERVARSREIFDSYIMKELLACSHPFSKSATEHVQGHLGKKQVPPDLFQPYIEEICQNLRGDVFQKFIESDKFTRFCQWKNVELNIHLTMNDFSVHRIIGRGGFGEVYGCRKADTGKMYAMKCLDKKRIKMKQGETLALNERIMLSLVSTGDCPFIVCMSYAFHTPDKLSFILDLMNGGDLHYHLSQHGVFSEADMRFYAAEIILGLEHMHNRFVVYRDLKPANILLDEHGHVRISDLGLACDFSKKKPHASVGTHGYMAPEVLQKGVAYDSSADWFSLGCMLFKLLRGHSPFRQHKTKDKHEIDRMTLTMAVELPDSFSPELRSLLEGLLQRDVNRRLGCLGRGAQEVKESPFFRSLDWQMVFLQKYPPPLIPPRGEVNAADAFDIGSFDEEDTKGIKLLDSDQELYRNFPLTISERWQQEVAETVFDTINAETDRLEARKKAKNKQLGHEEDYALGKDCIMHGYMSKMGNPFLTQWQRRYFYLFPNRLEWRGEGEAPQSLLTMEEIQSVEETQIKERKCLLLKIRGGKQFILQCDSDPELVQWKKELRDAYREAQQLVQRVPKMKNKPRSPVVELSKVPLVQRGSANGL
# SENP1 FRET inh: human SENP1 catalytic domain inhibitors, primary screen, biochemical, FRET, uHTS; Sentrin-specific protease 1 (Homo sapiens), Q9P0U3; recombinant SENP1 catalytic domain, CyPet-SUMO1-YPet FRET cleavage; inhibition, % at 10 µM; 360,000 compounds, 0.21% hits; AID 624204, 2012;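 active = inhibition at least 30% at 10 µM, raw YFP signal under a set limit, fluorescence ratio 0.5 to 1.5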;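 also: 0% = enzyme with DMSO and 100% = no enzyme wells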
#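 Controls: no-enzyme wells low, DMSO-plus-enzyme wells high control. Test system: human recombinant His6-tagged SENP1 catalytic domain enzyme. Reagent: SFCypet-SUMO1-SFYpet FRET protein substrate, 25 nM final. Doses: one dose per compound, 10 µM, 0.5% DMSO. Detection: FRET, CFP and YFP emission. Timing: 50 min reaction at room temperature.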
# GRK2 CP1: GRK2 aptamer-displacing inhibitors, retest, confirmation, biochemical, cherry pick 1, bead flow cytometry; 2,000 compounds, 4% hits; aptamer displacement, % at 10 µM; bead-bound GRK2, FAM-aptamer displacement; AID 504451, 2011; shares compounds with GRK2 inh;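 active = aptamer displacement above 40%, near three times the noise of non-fluorescent compounds, on plates passing quality checks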;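 also: negative values mostly reflect intrinsic compound fluorescence rather than true enhancement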
# Aptamer quench: counter-screen for GRK2 aptamer inhibitors: fluorescent aptamer quenchers; shares compounds with GRK2 inh; Fluorescent RNA aptamer beads, quenching, flow cytometry; stronger effect = higher value; fluorescence change (kMESF span), kMESF (test concentration not listed); 110 tested, under 10 active; AID 504521;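 active = compounds whose bead fluorescence drops by more than 37 kMESF across the dose range, marking them as dye quenchers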
# FAM quench CP1: aptamer fluorescence quenching in GRK2 counter-screen; AID 504580; 2,000 tested, under 10 active; Carboxyfluorescein RNA aptamer on beads, flow cytometry quenching; stronger effect = lower value; shares compounds with GRK2 inh; fluorescence response (% of DMSO), % at 10 µM;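 active = compounds that quench the bead-bound fluorescent RNA probe, cutting fluorescence to under half of the solvent control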;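 also: counterscreen run without GRK2 so only probe quenching by compound is measured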
# GRK2 confirm 2: GRK2 aptamer-displacing inhibitors, hit retest, confirmation, biochemical, cherry pick 2, bead flow cytometry. shares compounds with GRK2 inh. bead-bound GRK2, FAM-aptamer displacement. inhibition of aptamer binding, % at 10 µM. 360 tested, under 10 active. AID 504782, 2011;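 active = inhibition of aptamer binding above 40%, about triple the noise seen with nonglowing compounds, on plates passing quality control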;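 also: negative values mostly come from compounds that fluoresce themselves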
# FAM quench CP2: quenches fluorescent RNA aptamer, GRK2 hit artifact | shares compounds with GRK2 inh | carboxyfluorescein RNA aptamer beads, flow cytometry quenching; stronger effect = lower value | fluorescence response vs DMSO, % at 10 µM | 360 tested, under 10 active | AID 588494;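 active = response vs DMSO under 50%, meaning signal dropped by over half, treated as fluorescence quencher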;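 also: labelled aptamer on streptavidin beads without GRK2 as a quench counter-screen; 100% = bead fluorescence of DMSO wells and lower means quenching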
# FAM quench DR: quenchers of FAM-labeled RNA aptamer fluorescence, dose response, artefact control for GRK2 aptamer binding project, biochemical, powder set 1, flow cytometry | AID 588496, 2011 | Bead-bound FAM RNA aptamer fluorescence quenching; stronger effect = lower value | shares compounds with GRK2 inh | fluorescence ratio to DMSO, % at 11.1 µM | 35 tested, under 10 active;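 active = compounds that dim the fluorescent label, raw bead signal shifting by over 33 units between lowest and highest dose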
# Active calls of the source: *; / = no result shown.
SMILES,B2AR ag,NadD inh,ABHD5-PLIN5 inh,GRK2 inh,SENP1 FRET inh,GRK2 CP1,FAM quench CP1,others
O=C1C=CC(=O)N1c1ccccn1,0.0,2.8,-1.4,/,5.3,/,/,
Cc1cccc(C)c1NC(=O)CN1C(=O)CCSc2ccc(S(=O)(=O)N3CCCC3)cc21,5.8,-6.3,-1.9,42.0*,2.8,-3.4,98.7,
O=C(Cn1ccccc1=S)c1ccc(Cl)c(Cl)c1,-2.0,1.6,2.0,0.0,2.0,/,/,
O=C(CSc1nc2ccccc2c(=O)n1-c1ccccc1)NC(=O)CN1CCCC1=O,-0.4,7.5,-0.3,70.0*,0.1,49.8*,103.2,Aptamer quench=12.2;GRK2 confirm 2=28.1;FAM quench CP2=100.0;FAM quench DR=96.0
Cc1ccc(Cl)cc1NC(=O)c1cc(NC(=O)C2CCCCC2C(=O)O)ccc1N1CCOCC1 (centres undefined),20.0,10.3,-3.5,0.0,1.8,/,/,
Cc1ccc(-c2noc(C3CCCN(C(=O)c4cccc(F)c4)C3)n2)cc1 (centres undefined),-2.9,-2.0,-3.4,100.0*,0.3,0.3,103.0,
O=C1[C@@H]2Cc3c([nH]c4ccccc34)C(c3cccc(Br)c3)N2C(=O)CN1C1CCN(Cc2ccccc2)CC1 (some centres undefined),37.6,17.7,7.7,0.0,-18.6,-4.5,99.7,
CCOc1ccc(CNC(=S)N/N=C\c2ccc([N+](=O)[O-])cc2)cc1,-9.0,-1.7,-9.4,64.0*,11.7,0.2,101.9,
O=C(NCCSc1ncc(-c2ccc(F)cc2)[nH]1)c1ccc2c(c1)OCO2,-2.2,-1.8,-4.2,0.0,1.0,/,/,
Cc1cccc(-n2nnnc2SCC(=O)Nc2cccc(S(N)(=O)=O)c2)c1,7.8,-6.7,-4.7,1.0,3.3,/,/,
COc1ccccc1Oc1cc(-n2nc(C)cc2C)ncn1,1.6,-8.6,-4.1,82.0*,2.3,/,/,GRK2 confirm 2=7.8;FAM quench CP2=100.0
CN(Cc1ccccc1)c1nc(CN2CCOCC2)nc2scc(-c3ccccc3)c12,-0.8,1.8,6.0,5.0,0.6,-4.0,94.6,
CCc1ccc(Nc2nnc(SCC(=O)NC(=O)CN3CCCC3=O)s2)cc1,-1.0,-0.6,-6.9,45.0*,-0.4,18.5,102.3,
Cc1nc2c(sc(=S)n2Cc2ccco2)c(=O)n1CC(=O)Nc1ccccc1Cl,-8.6,0.3,-8.1,84.0*,-1.7,-4.1,118.0,
Nn1c(COc2cccc(Br)c2)nnc1SCC(=O)NCC1CCCO1 (centres undefined),-1.1,-2.2,0.1,0.0,2.3,/,/,
CN(C)c1ccc(CNC(=O)CCS(=O)(=O)c2ccc3c(c2)n(C)c(=O)c(=O)n3C)cc1,-11.2,-1.7,-3.9,60.0*,0.0,19.4,98.1,GRK2 confirm 2=31.5;FAM quench CP2=101.0
CCC(C)NC(=O)CNC(=O)c1nn(-c2ccc(OC)cc2)c(=O)c2ccccc12 (centres undefined),-4.5,-6.6,-3.6,44.0*,2.6,-1.6,93.0,
COC(=O)c1cn(Cc2cc(OC)ccc2OC)cc(F)c1=O,-5.2,-2.3,-3.4,0.0,1.7,/,/,
O=C(Cc1ccccc1F)Nc1cccc2cccnc12,-6.7,-6.4,-0.2,0.0,0.7,/,/,
O=C(O)COCC(=O)N1CCCN(c2nccc(C(F)(F)F)n2)CC1,-8.6,0.2,0.7,0.0,-0.3,/,/,
CCCCOC(=O)c1ccc(Nc2ncnc3nc[nH]c23)cc1,-1.3,-5.1,6.2,0.0,-0.7,/,/,
CC(=O)c1cccc(S(=O)(=O)N2CCCC(c3nc4c(nnn4Cc4ccc(C)cc4)c(=O)[nH]3)C2)c1 (centres undefined),-3.8,6.0,-3.7,2.0,0.6,/,/,
COc1ccccc1NS(=O)(=O)c1ccc(C)c(C(=O)NCc2cccnc2)c1,5.5,-1.8,1.6,0.0,0.8,/,/,
Cc1ccnc(NC(=O)Cn2cc([N+](=O)[O-])cn2)c1,2.2,-2.1,-1.1,2.0,0.3,/,/,
O=C(C1COc2ccccc2O1)N1CCN(c2ccc([N+](=O)[O-])cc2)CC1 (centres undefined),16.9,21.2,-0.3,98.0*,-7.4,-2.1,98.2,
SMILES,B2AR ag,NadD inh,ABHD5-PLIN5 inh,GRK2 inh,SENP1 FRET inh,GRK2 CP1,FAM quench CP1,others
Nc1nnc(SCC(=O)c2ccccc2)s1,8.0,6.7,9.1,0.0,1.0,/,/,
COCCN(C(=O)c1ccccc1Oc1ccccc1)c1c(N)n(CC(C)C)c(=O)[nH]c1=O,1.7,7.1,-4.8,41.0*,-1.0,0.4,97.8,
CCN(C[C@H]1N[C@@](CC)(C(=O)OC)[C@H]2C(=O)N(C)C(=O)[C@@H]12)S(=O)(=O)c1ccccc1,-9.2,5.3,7.6,2.0,-0.7,/,/,
CC(=O)c1cccc(Nc2ccc(-c3ccccc3F)nn2)c1,8.6,1.0,2.5,1.0,-0.6,0.1,102.1,
Cc1cccc(CCNC(=O)CCS(=O)(=O)c2ccc(Br)cc2)c1,7.2,-3.0,2.8,1.0,0.4,1.8,103.8,FAM quench DR=101.0
O=C(CNC(=O)c1ccccc1)N/N=C/c1ccccc1Cl,-1.6,-6.6,-1.7,47.0*,0.5,-1.1,97.1,
O=C(NN1CCOCC1)c1cc(-c2ccccc2)nc2ccccc12,2.5,1.7,0.7,71.0*,1.7,1.2,98.3,
Nc1c2c(nc3sc4c(c13)CCCC4)CCCCCC2,6.0,9.3,-3.9,83.0*,1.6,-4.4,92.1,
OCC1CCCN(c2nc(CN3CCCCC3)nc3scc(-c4ccccc4)c23)C1 (centres undefined),-2.9,-5.3,0.6,0.0,-10.2,0.0,100.6,
COc1ccc(NC(=O)CN(C)C(=O)c2cn(-c3ccccc3)nc2-c2ccc(Cl)cc2)cc1,-4.0,-3.9,-7.3,4.0,0.9,/,/,
CCn1cnc2c1c(=O)n(CC(=O)Nc1cc(C)on1)c(=O)n2Cc1ccccc1,-14.0,4.1,-4.6,4.0,-2.3,/,/,
